According to ChEMBL document CHEMBL4052722, “Virtual screening, synthesis and biological evaluation of DNA intercalating antiviral agents” (Bioorg Med Chem Lett, 2017):
The source made the active and inactive calls. The rule behind the calls is not given here.

What was measured:
[1] = Cytotoxicity against African green monkey CV1 cells assessed as viable cells at 1 uM after 110 hrs by real-time cell analysis relative to control; format: cell-based, CV-1; conditions: chlorocebus aethiops, read-out: Activity
Summary of the method: (§1)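 CV-1 cell viability was monitored in real time on an xCelligence Real-Time Cell Analyzer. This ran in parallel with the plaque-forming assay, in which cells were pre-incubated with the compounds for 4 h before infection.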

[2] = system: Vesicular stomatitis virus; assay: Antiviral activity against Vesicular stomatitis virus at 0.2 to 620 uM after 24 hrs post infection relative to control; format: functional
[3] = Selectivity index, ratio of CC50 for African green monkey CV1 cells to IC50 for Vaccinia virus LIVP harboring GFP infected in African green monkey CV1 cells; format: toxicity; conditions: read-out: Ratio CC50/IC50
[4] = system: L929; assay: Induction of IFN-alpha activity in mouse L929 cells infected with Encephalomyocarditis virus at 10 uM preincubated with cells for overnight followed by viral infection by optical microscopic analysis; format: functional, cell-based
[5] = Cytotoxicity against African green monkey CV1 cells assessed as viable cells at 10 uM after 110 hrs by real-time cell analysis relative to control; format: cell-based, CV-1; conditions: chlorocebus aethiops, read-out: Activity; summary of the method: as §1
[6] = Cytotoxicity against African green monkey CV1 cells assessed as cell viability at 0.1 to 100 uM preincubated for 4 hrs measured after 24 hrs by MTT assay relative to control; format: cell-based, CV-1; conditions: chlorocebus aethiops, read-out: Activity
Summary of the method: (§2)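 CV-1 cells were exposed to test samples at 0.1, 10 and 100 μM. Viability was read by MTT assay.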

[7] = Cytotoxicity against African green monkey CV1 cells assessed as viable cells at 30 uM after 110 hrs by real-time cells analysis relative to control; format: cell-based, CV-1; conditions: chlorocebus aethiops, read-out: Activity; summary of the method: as §1
[8] = species on record: Bos taurus; assay: Displacement of ethidium bromide from calf thymus DNA by fluorescence binding assay
[9] = Cytotoxicity against African green monkey CV1 cells assessed as reduction in cell viability preincubated for 4 hrs measured after 24 hrs by MTT assay relative to control; format: cell-based, CV-1; conditions: chlorocebus aethiops; summary of the method: as §2
[10] = Cytotoxicity against African green monkey CV1 cells assessed as viable cells at 50 uM after 110 hrs by real-time cell analysis relative to control; format: cell-based, CV-1; conditions: chlorocebus aethiops, read-out: Activity; summary of the method: as §1
[11] = Cytotoxicity against African green monkey CV1 cells assessed as viable cells at 5 uM after 110 hrs by real-time cell analysis relative to control; format: cell-based, CV-1; conditions: chlorocebus aethiops, read-out: Activity; summary of the method: as §1

Structure (SMILES)	Activity [2] [%]	viability at 24 h, up to 100 µM [6] [%]	log Ka [8]	CC50 at 24 h [9] [µM]	other results
CN(C)CCCNCCn1c2ccccc2c2nc3ccccc3nc21	69	88	6.76	50 to 92	viability at 110 h, 1 µM [1]: 114%; selectivity ratio [3]: 4; Activity [4]: inactive; viability at 110 h, 10 µM [5]: 110%; viability at 110 h, 30 µM [7]: 75%
CN1CCN(CC(=O)NN2C(=O)c3cccc4cccc(c34)C2=O)CC1		84	5.43	100	
O=C(CCCn1c2ccccc2c2nc3ccccc3nc21)NCCCN1CCOCC1		85	5.11	> 100	
CN(CCO)CCN1C(=O)c2cccc3cccc(c23)C1=O		88		> 100	
O=C(CCCn1c2ccccc2c2nc3ccccc3nc21)NCCN1CCCCC1		93	4.98	100	
O=C(Cn1c2ccccc2c2nc3ccccc3nc21)NCCN1CCOCC1	50	109	5.13	> 100	
CCCCN(C)CCn1c2ccccc2c2nc3ccccc3nc21	75	92	5.93	> 100	
CCN(CC)CCCC(C)N1C(=O)c2cccc3cccc(c23)C1=O (stereo not drawn)		86	5.5	50	
CCN(CCO)CCN1C(=O)c2cccc3cccc(c23)C1=O		79		100	
CN(C)CCNCCn1c2ccccc2c2nc3ccccc3nc21	42	99	6.83	> 100	
O=C(CCCn1c2ccccc2c2nc3ccccc3nc21)NCCN1CCOCC1		95	4.91	> 100	
CN(C)CCOC(=O)CCCn1c2ccccc2c2nc3ccccc3nc21	75	94	5.56	100	
CC1CCN(CC(=O)NN2C(=O)c3cccc4cccc(c34)C2=O)CC1		104	5.73	> 100	
O=C(Cn1c2ccccc2c2nc3ccccc3nc21)OCCN1CCCCC1	50	102	5.39	> 100	
CN(C)CCNC(=O)Cn1c2ccccc2c2nc3ccccc3nc21	82	94	5.38	> 100	
CCN(CC)CCCNC(=O)Cn1c2ccccc2c2nc3ccccc3nc21	85	88	4.93	100	
CCN(CC)CCCNCCn1c2ccccc2c2nc3ccccc3nc21	53	74	6.87	30 to 50	viability at 110 h, 1 µM [1]: 97.1%; viability at 110 h, 10 µM [5]: 125%; viability at 110 h, 50 µM [10]: 17.2%; viability at 110 h, 5 µM [11]: 125%
CN(C)CCCOC(=O)Cn1c2ccccc2c2nc3ccccc3nc21	100	87	5.28	100	
COc1ccc2c(c1)c1nc3ccccc3nc1n2CCN1CCCCC1		79		100 to 170	viability at 110 h, 1 µM [1]: 108%; selectivity ratio [3]: 34; Activity [4]: inactive; viability at 110 h, 10 µM [5]: 96.9%; viability at 110 h, 50 µM [10]: 75.6%
Cc1ccc2c(c1)c1nc3ccccc3nc1n2CCN1CCN(C)CC1		87		100	

Structure (SMILES)	Activity [2] [%]	viability at 24 h, up to 100 µM [6] [%]	log Ka [8]	CC50 at 24 h [9] [µM]	other results
CN(C)CCCNC(=O)CCCn1c2ccccc2c2nc3ccccc3nc21		96	5.09	> 100	
CCN(CC)CCNC(=O)Cn1c2ccccc2c2nc3ccccc3nc21	75	100	5.03	> 100	
O=C(CN1CCCC1)NN1C(=O)c2cccc3cccc(c23)C1=O		99	5.41	> 100	
COC(=O)CN(C)CCCN1C(=O)c2cccc3cccc(c23)C1=O		90		> 100	
CCN(CC)CCn1c2ccc(OC)cc2c2nc3ccccc3nc21		60		100	
O=C(CCCn1c2ccccc2c2nc3ccccc3nc21)OCCN1CCOCC1	80	102	5.7	> 100	
CN(C)CCCNC(=O)Cn1c2ccccc2c2nc3ccccc3nc21	50	84	5.2	100 to 500	viability at 110 h, 1 µM [1]: 104%; selectivity ratio [3]: 50; Activity [4]: inactive; viability at 110 h, 10 µM [5]: 131%; viability at 110 h, 50 µM [10]: 90%
O=C(Cn1c2ccccc2c2nc3ccccc3nc21)NCCCN1CCOCC1	60	102	5.32	> 100	
CN(C)CCn1c2ccccc2c2nc3ccccc3nc21	75	62	5.93	10	
CN(C)CCNC(=O)CCCn1c2ccccc2c2nc3ccccc3nc21		93	5.01	100	
c1ccc2nc3c(nc2c1)c1ccccc1n3CCNCCN1CCCCC1	52	113	6.85	> 100	
CCCCN(CCO)CCN1C(=O)c2cccc3cccc(c23)C1=O		70		> 100	
CCN(CC)CCNC(=O)CCCn1c2ccccc2c2nc3ccccc3nc21		88	5.25	100	
O=C(CN1CCCCCC1)NN1C(=O)c2cccc3cccc(c23)C1=O		97	5.53	> 100	
COC(=O)CN1CCN(CCN2C(=O)c3cccc4cccc(c34)C2=O)CC1		78		> 100	
CCN(CC)CCNCCn1c2ccccc2c2nc3ccccc3nc21	73	99	6.82	> 100	
CN1CCN(CCn2c3ccccc3c3nc4ccccc4nc32)CC1	85	82	5.87	50	
CN1CCN(CCN2C(=O)c3cccc4cccc(c34)C2=O)CC1		65		100	
c1ccc2nc3c(nc2c1)c1ccccc1n3CCNCCCN1CCOCC1	52	79	6.72	50 to 81	viability at 110 h, 1 µM [1]: 107%; selectivity ratio [3]: 4; Activity [4]: inactive; viability at 110 h, 10 µM [5]: 110%; viability at 110 h, 30 µM [7]: 75%
CC(O)N(C)CCn1c2ccccc2c2nc3ccccc3nc21 (stereo not drawn)		78		100	
